How the values were obtained:
thrombin [1] = target: T1, thrombin (Homo sapiens, UniProt P00734); assay: Michaelis-Menten kinetics of Spectrozyme TH hydrolysis; assay type: biochemical; settings: Michaelis-Menten kinetic studies
Summary of the method: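 Thrombin hydrolysis of Spectrozyme TH, a chromogenic substrate, was read spectrophotometrically at pH 7.4 and 25 °C. The substrate was varied at several test compound levels up to 40 μM. VMAX and KM were taken from Michaelis-Menten analysis to assign the inhibition mechanism.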

[2] = target: thrombin cleavage of human fibrinogen (Homo sapiens, UniProt P00734); assay: PAGE densitometry of thrombin cleavage of fibrinogen; assay type: biochemical; settings: for Maximal inhibition of fibrinogen cleavage (ΔY against fibrinogen): saturating inhibitor, 4.7 μM fibrinogen, 6 nM thrombin, pH 7.4, 25 °C
Summary of the method: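 Thrombin (6 nM) cleaved human fibrinogen (4.7 μM) with test compound at 0 to 150 μM. Fibrinogen cleavage was monitored by polyacrylamide gel electrophoresis.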

[3] = tested on: recombinant thrombin mutants (exosite 2 Ala replacements); assay: Inhibition of recombinant exosite 2 alanine mutant versus wild-type thrombins; assay type: biochemical; settings: 11 single Ala mutants of exosite 2, Spectrozyme TH, pH 7.4, 25 °C
thrombin [4] = target: T1, thrombin; assay: Thrombin inhibition, chromogenic substrate hydrolysis assay; assay type: biochemical; settings: 20 mM Tris-HCl pH 7.4, 25 mM CaCl2, 100 mM NaCl, 0.1% PEG 8000, 25 °C, ± 1 S.E.
thrombin [5] = target: T1, thrombin; settings: inhibition of human thrombin by peptides; cited from earlier work

Mechanism of inhibition (thrombin [1])	Maximal inhibition of fibrinogen cleavage (ΔY against fibrinogen) [2]	Fibrinogen cleavage continuing at saturating inhibitor ([2]; saturating levels of inhibitor)	ΔY (efficacy of inhibition) (thrombin [4])	Molecule	IC50 of mutant versus wild-type thrombin [3]	IC50 (thrombin [5])
noncompetitive inhibitor	about 70±8%	approximately 30%		CCOC(=O)c1c(C)oc2cc(OCCc3ccccc3)c(OCc3oc4cc(OC)c(OS(=O)(=O)[O-])cc4c3C(=O)OCC)cc12.[Na+] [2c]	virtually no difference in IC50 between wild-type and mutant thrombin except for Arg233Ala and Lys235Ala proteins	
			~ 90%	CCOC(=O)c1c(C)oc2cc(OCC3CCCCC3)c(OCc3oc4cc(OCC5CCCCC5)c(OS(=O)(=O)[O-])cc4c3C(=O)OCC)cc12.[Na+] [2h]		
mixed inhibition	greater than 90%			CCOC(=O)c1c(C)oc2cc(OCc3ccccc3)c(OCc3oc4cc(OCC5CCCCC5)c(OS(=O)(=O)[O-])cc4c3C(=O)OCC)cc12.[Na+] [2i]	potency changed significantly for several mutants including Arg165Ala, Lys169Ala, Arg175Ala, Arg233Ala and Lys236Ala	
				Fibrinogen peptide (410 – 427): allosteric peptide inhibitor of thrombin, literature value from ref 18		130 µM

From article PMC5851871 (Bioorganic & medicinal chemistry letters, 2018)
